Source: ChEMBL document CHEMBL4184306 (Bioorg Med Chem Lett, 2018)
Converted amounts (≈) assume the structure as drawn.

Tests used:
[1] = Aqueous solubility of the compound in phosphate buffer at pH 7.4 measured after 24 hrs by HPLC method; assay type: physicochemical
Summary of the method: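 Measured in phosphate buffer at pH 7.4 and 37 °C, with the dissolved compound quantified by high-performance liquid chromatography.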

[2] = test system: A2780; assay: Growth inhibition of human A2780 cells after 72 hrs by SRB assay; assay type: functional, cell-based; conditions: A2780, 72 h
[3] = Growth inhibition of SV-40 immortalized human ovarian epithelial cells after 72 hrs by SRB assay
[4] = test system: Plasmodium falciparum; assay: Antiplasmodial activity against Plasmodium falciparum Dd2 by SYBR Green I fluorescence assay; assay type: functional, organism-based
[5] = Growth inhibition of human A2780cis cells after 72 hrs by SRB assay; assay type: functional, cell-based
[6] = test system: OVCAR-8; assay: Growth inhibition of human OVCAR8 cells after 72 hrs by SRB assay; assay type: functional, cell-based; conditions: OVCAR-8, 72 h
[7] = test system: A2780 (human); assay: Selectivity index, ratio of IC50 for SV-40 immortalized human ovarian epithelial cells to IC50 for human A2780 cells
[8] = test system: Plasmodium falciparum; assay: Antiplasmodial activity against chloroquine sensitive Plasmodium falciparum FCR-3/Gambia assessed as [3H]hypoxanthine incorporation after 72 hrs; assay type: functional, organism-based
[9] = test system: A2780; assay: Growth inhibition of human A2780 cells after 48 hrs by MTT assay; assay type: functional, cell-based; conditions: A2780, 48 h
[10] = Growth inhibition of human A2780cis cells after 72 hrs by MTT assay; assay type: functional, cell-based
[11] = Growth inhibition of SV-40 immortalized human ovarian epithelial cells after 48 hrs by MTT assay
[12] = test system: Plasmodium falciparum; assay: Antiplasmodial activity against chloroquine and artemisinin sensitive Plasmodium falciparum FCR-3/Gambia after 72 hrs; assay type: functional, organism-based

Row | SMILES | solubility at 24 h [1] [µg/mL] | IC50 [2] [µM] | IC50 [3] [µM] | IC50 [4] [µM] | IC50 [5] [µM] | IC50 [6] [µM] | selectivity ratio [7] | IC50 [8] [µM] | IC50 [9] [µM] | IC50 [10] [µM] | IC50 [11] [µM] | IC50 [12] [µM]
1 | CC1=CC(=O)C=C(C)C1=O | 5040 (≈ 37 mM) | 3.2 | 5.3 | 10.4 | 2.9 | 5.2 | 1.7 |  |  |  |  | 
2 | CC(C)(C)C1=CC(=O)C=CC1=O |  | 5.7 | 10.3 | 15.6 | 4.9 | 10 | 1.8 |  |  |  |  | 
3 | CC1=CC(=O)C(C(C)(C)C)=CC1=O |  | 7.5 | 55.8 | 19.7 | 7.9 | 13.5 | 7.5 |  |  |  |  | 
4 | CC1=C(N)C(=O)C(C(C)C)=CC1=O |  | 19.9 | 139 | 19.3 | 19.3 | 35.1 | 7.1 |  |  |  |  | 
5 | CC(C)(C)C1=CC(=O)C=C(C(C)(C)C)C1=O |  | 24.6 | 51.5 | 29.5 | 31.1 | 37.4 |  |  |  |  |  | 
6 | CC(C)(C)C1=CC(=O)C(C(C)(C)C)=CC1=O |  | 34 | 117 | 4.2 | 42.5 | 51.2 |  |  |  |  |  | 
7 | CC1=CC(=O)C(Nc2ccc(F)cc2)=CC1=O |  | 15 | 20.2 | 100 | 21.8 | 32 | 1.3 |  |  |  |  | 
8 | CC1=CC(=O)C(N(C)C)=CC1=O | 8320 (≈ 50.4 mM) | 6.2 | 7.9 | 9.9 | 4.7 | 5.6 | 1.7 |  |  |  |  | 
9 | Cc1cc(O)c(C(C)C)cc1O |  | 3.1 | 14 | 15.9 | 9.8 | 8.9 | 4.5 |  |  |  |  | 
10 | Cc1cc(O)cc(C)c1O |  | 3.6 | 7.8 | 15.4 | 3.6 | 8.3 | 2.1 |  |  |  |  | 
11 | CC(C)(C)CC(C)(C)C1=CC(=O)C(C(C)(C)CC(C)(C)C)=CC1=O |  | 44.2 | > 200 | 116 | 51.8 | 56.5 | > 4.6 |  |  |  |  | 
12 | CNC1=C(C)C(=O)C=C(C(C)C)C1=O |  | 14 | 36.8 | 52.7 | 7.3 | 12.9 | 5 |  |  |  |  | 
13 | Cc1c(O)c(Br)c(C(C)C)c(O)c1Br |  | 3.4 | 11 | 25.6 | 4.8 | 11.6 | 3.2 |  |  |  |  | 
14 | CCC(C)(C)C1=CC(=O)C(C(C)(C)CC)=CC1=O |  | 36.1 | > 200 | 78.8 | 48.8 | 54.2 | > 5 |  |  |  |  | 
15 | CC1=C(Cl)C(=O)C(C(C)(C)C)=C(Cl)C1=O |  | 4.5 | 3.1 | 16.2 | 4.2 | 6 | < 1 |  |  |  |  | 
16 | Cc1cc(O)c(C(C)(C)C)cc1O |  | 6.4 | 85.6 | 17.9 | 11.5 | 12.2 | 13.4 |  |  |  |  | 
17 | CCNC1=C(C)C(=O)C=C(C(C)C)C1=O |  | 12.6 | 30.3 | 11.1 | 9.6 | 16 | 3.1 |  |  |  |  | 
18 | CC1=C(N(C)C)C(=O)C=CC1=O |  | 16.7 | 28.2 | 191 | 20.5 | 35.6 | 1.3 |  |  |  |  | 
19 | CC1=CC(=O)C=CC1=O [Cresoquinone] |  | 12.1 | 6 |  | 11.8 | 13.4 | < 1 |  |  |  |  | 
20 | CC1=C(Br)C(=O)C(C(C)C)=C(Br)C1=O [Dibromothymoquinone] |  | 4.9 | 7.3 | 30 | 5.3 | 3.6 | 1.5 |  |  |  |  | 
21 | Cc1cc(O)ccc1O [METHYLHYDROQUINONE] |  | 5.7 | 6.3 | 134 | 4.7 | 6.2 |  |  |  |  |  | 
22 | CC(=O)O[C@H]1C(=O)[C@@]2(C)[C@H]([C@H](OC(=O)c3ccccc3)[C@]3(O)C[C@H](OC(=O)[C@H](O)[C@@H](NC(=O)c4ccccc4)c4ccccc4)C(C)=C1C3(C)C)[C@]1(OC(C)=O)CO[C@@H]1C[C@@H]2O [PACLITAXEL] |  | 0.009 |  |  |  | 0.01 |  | 0.003 to 0.006 | 0.05 | 0.003 to 0.004 | 0.03 | 
23 | CC1=CC(=O)C(C(C)C)=CC1=O [THYMOQUINONE] | 468 (≈ 2.85 mM) | 7.9 | 17.8 | 25 | 7.8 | 11.6 |  |  |  |  |  | 1.2
